From ChEMBL document CHEMBL3414564, “3'-functionalized adamantyl cannabinoid receptor probes” (J Med Chem, 2015)
Calls of active or inactive are those of the source. The rule behind the calls is not given here.

Columns and labels:
Cannabinoid receptor 1 [1] = target: T1, Cannabinoid receptor 1 (Rattus norvegicus, UniProt P20272); assay: Displacement of [3H]CP-55,940 from CB1 receptor in rat brain membranes; format: cell membranes, Membrane
Summary of the method: (§1)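 Competition binding against [3H]CP-55,940 on rat brain membranes (CB1) or on membranes of HEK293 cells expressing mouse or human CB2. IC50 by nonlinear regression, converted to Ki. For isothiocyanates the value is an apparent Ki (Ki*), which depends on pretreatment time. Triplicate points; mean of three independent experiments.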

Cannabinoid receptor 2 [2] = target: Cannabinoid receptor 2 (Mus musculus, UniProt P47936); assay: Displacement of [3H]CP-55,940 from mouse CB2 receptor expressed in HEK293 cell membranes; summary of the method: as §1
Cannabinoid receptor 2 [3] = target: T2, Cannabinoid receptor 2 (Homo sapiens, UniProt P34972); assay: Displacement of [3H]CP-55,940 from human CB2 receptor expressed in HEK293 cell membranes; summary of the method: as §1
Cannabinoid receptor 1 [4] = target: T1, Cannabinoid receptor 1; assay: Agonist activity at rat CB1 receptor expressed in HEK293 cells assessed as inhibition of forskolin-induced cAMP accumulation incubated for 60 mins
[5] = target: Cannabinoid receptor 1 (Rattus norvegicus) (UniProt P20272); assay: Agonist activity at rat CB1 receptor expressed in HEK293 cells assessed as inhibition of forskolin-induced cAMP accumulation incubated for 60 mins relative to 500 nM CP-55,940; format: functional, cell-based
Cannabinoid receptor 2 [6] = target: T2, Cannabinoid receptor 2; assay: Inverse agonist activity at human CB2 receptor expressed in HEK293 cells assessed as inhibition of forskolin-induced cAMP accumulation incubated for 60 mins; format: functional, cell-based
Summary of the method: (§2)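 Forskolin-stimulated cAMP in HEK293 cells stably expressing rCB1 or hCB2, detached non-enzymatically and washed in HBSS, 1000–1500 cells/well. Compound series given in stimulation buffer with 2 μM forskolin (final), 30 min at room temperature. Eu-cAMP tracer and anti-cAMP TR-FRET detection reagents were then added for 60 min at room temperature. EC50 by nonlinear regression; two independent experiments in triplicate.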

Cannabinoid receptor 2 [7] = target: T2, Cannabinoid receptor 2; assay: Inverse agonist activity at human CB2 receptor expressed in HEK293 cells assessed as inhibition of forskolin-induced cAMP accumulation incubated for 60 mins relative to 500 nM CP-55,940; format: functional, cell-based
[8] = target: Cannabinoid receptor 1 (Rattus norvegicus) (UniProt P20272); assay: Covalent binding affinity to CB1 receptor in rat brain membranes assessed as covalent labeling at 10 times Ki level incubated for 30 mins at 37 degC followed by UV irradiation by [3H]CP-55,940 radioligand binding assay; format: cell membranes; settings: Membrane
Summary of the method: (§3)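 Membranes were incubated with azido ligand at 10× its Ki for 30 min at 37 °C with gentle agitation, then given UV at 254 nm for 1 min. They were washed twice with 1% BSA in TME and once with TME, and pelleted. A blank membrane sample was run in parallel. Bmax came from [3H]CP-55,940 saturation binding at 0.5–23.8 nM with 25 μg protein, 1 h at 30 °C. Nonspecific binding was taken with 4 μM unlabeled CP-55,940. Labeling % = (Bmax control − Bmax ligand)/Bmax control × 100.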

Cannabinoid receptor 2 [9] = target: T2, Cannabinoid receptor 2; assay: Covalent binding affinity to human CB2 receptor expressed in HEK293 cell membranes assessed as covalent labeling at 10 times Ki level incubated for 30 mins at 37 degC followed by UV irradiation by [3H]CP-55,940 radioligand binding assay; summary of the method: as §3
Cannabinoid receptor 1 [10] = target: T1, Cannabinoid receptor 1; assay: Displacement of [3H]CP-55,940 from CB1 receptor in rat brain membranes incubated for 15 mins; format: cell membranes, Membrane
Summary of the method: (§4)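 Competition binding on rat brain membranes (CB1) against [3H]CP-55,940. Membranes were pretreated with the covalently reacting isothiocyanate ligand for the stated time (15, 30, 60 or 90 min) before the binding step. IC50 came from nonlinear regression and was converted to Ki. Values are reported as a time-dependent apparent Ki (Ki*).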

Cannabinoid receptor 1 [11] = target: T1, Cannabinoid receptor 1; assay: Displacement of [3H]CP-55,940 from CB1 receptor in rat brain membranes incubated for 30 mins; format: cell membranes, Membrane; summary of the method: as §4
Cannabinoid receptor 1 [12] = target: T1, Cannabinoid receptor 1; assay: Displacement of [3H]CP-55,940 from CB1 receptor in rat brain membranes incubated for 60 mins; format: cell membranes, Membrane; summary of the method: as §4
Cannabinoid receptor 1 [13] = target: T1, Cannabinoid receptor 1; assay: Displacement of [3H]CP-55,940 from CB1 receptor in rat brain membranes incubated for 90 mins; format: cell membranes, Membrane; summary of the method: as §4
Cannabinoid receptor 2 [14] = target: T2, Cannabinoid receptor 2; assay: Activity at human CB2 receptor expressed in HEK293 cells assessed as inhibition of forskolin-induced cAMP accumulation up to 3 uM incubated for 60 mins; format: functional, cell-based; summary of the method: as §2
[15] = target: Cannabinoid receptor 1 (Rattus norvegicus) (UniProt P20272); assay: Irreversible binding affinity to CB1 receptor in rat brain membranes assessed as receptor occupancy at 10 times Ki level incubated for 15 mins by [3H]CP-55,940 radioligand binding assay; format: cell membranes; settings: Membrane
Summary of the method: (§5)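 Rat brain CB1 membranes were pretreated with isothiocyanate ligand at 10× its Ki at 37 °C for 15, 30 or 60 min. The control was 60 min without ligand. Unbound ligand was removed by BSA/TME washes and centrifugation. Bmax came from [3H]CP-55,940 saturation binding at 0.5–23.8 nM, 25 μg protein, 1 h at 30 °C, with 4 μM unlabeled CP-55,940 for nonspecific binding. Irreversible occupancy = percent Bmax reduction.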

[16] = target: Cannabinoid receptor 1 (Rattus norvegicus) (UniProt P20272); assay: Irreversible binding affinity to CB1 receptor in rat brain membranes assessed as receptor occupancy at 10 times Ki level incubated for 30 mins by [3H]CP-55,940 radioligand binding assay; format: cell membranes; settings: Membrane; summary of the method: as §5
[17] = target: Cannabinoid receptor 1 (Rattus norvegicus) (UniProt P20272); assay: Binding affinity to CB1 receptor in rat brain membranes assessed as receptor occupancy at 10 times Ki level incubated for 60 mins by [3H]CP-55,940 radioligand binding assay; format: cell membranes; settings: Membrane; summary of the method: as §5

Chain of Cannabinoid receptor 2 (Mus musculus, UniProt P47936) (P47936 whole entry): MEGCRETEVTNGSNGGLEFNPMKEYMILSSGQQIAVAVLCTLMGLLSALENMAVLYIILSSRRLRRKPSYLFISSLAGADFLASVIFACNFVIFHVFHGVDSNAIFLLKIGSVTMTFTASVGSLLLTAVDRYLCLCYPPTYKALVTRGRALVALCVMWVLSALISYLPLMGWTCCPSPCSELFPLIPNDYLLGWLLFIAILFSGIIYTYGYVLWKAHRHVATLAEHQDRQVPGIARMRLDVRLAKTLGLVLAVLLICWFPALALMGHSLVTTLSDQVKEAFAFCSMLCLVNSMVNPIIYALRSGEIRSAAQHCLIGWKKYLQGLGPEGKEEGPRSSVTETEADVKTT
T1 sequence (P20272 whole entry): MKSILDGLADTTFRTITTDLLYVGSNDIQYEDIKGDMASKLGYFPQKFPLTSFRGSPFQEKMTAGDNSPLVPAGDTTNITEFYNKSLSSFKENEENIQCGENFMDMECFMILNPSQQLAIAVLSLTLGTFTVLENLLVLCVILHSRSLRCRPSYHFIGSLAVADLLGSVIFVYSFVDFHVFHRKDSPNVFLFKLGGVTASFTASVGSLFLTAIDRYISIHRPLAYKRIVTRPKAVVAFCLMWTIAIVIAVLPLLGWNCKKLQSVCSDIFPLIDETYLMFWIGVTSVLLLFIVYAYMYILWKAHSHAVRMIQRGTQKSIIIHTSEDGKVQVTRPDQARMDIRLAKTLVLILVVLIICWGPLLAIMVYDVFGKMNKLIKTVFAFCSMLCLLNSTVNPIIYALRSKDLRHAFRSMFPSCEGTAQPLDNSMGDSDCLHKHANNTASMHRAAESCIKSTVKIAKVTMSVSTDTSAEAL
Chain of Cannabinoid receptor 1 (Rattus norvegicus) (P20272 whole entry): as above
T2 sequence (P34972 whole entry): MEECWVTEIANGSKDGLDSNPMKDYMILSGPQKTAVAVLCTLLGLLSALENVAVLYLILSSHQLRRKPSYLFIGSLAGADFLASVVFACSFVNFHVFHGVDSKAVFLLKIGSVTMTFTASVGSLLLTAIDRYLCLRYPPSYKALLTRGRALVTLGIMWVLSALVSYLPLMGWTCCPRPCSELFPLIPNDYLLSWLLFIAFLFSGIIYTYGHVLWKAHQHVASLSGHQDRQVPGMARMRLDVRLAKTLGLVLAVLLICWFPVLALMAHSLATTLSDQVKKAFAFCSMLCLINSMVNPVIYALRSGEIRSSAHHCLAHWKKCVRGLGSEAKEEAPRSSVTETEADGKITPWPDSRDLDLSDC

Structure (SMILES)	Ki (Cannabinoid receptor 1 [1]; read-out: Ki) [nM]	Ki (Cannabinoid receptor 2 [2]; read-out: Ki) [nM]	Ki (Cannabinoid receptor 2 [3]; read-out: Ki) [nM]	EC50 (Cannabinoid receptor 1 [4]) [nM]	Emax [5] [%]	EC50 (Cannabinoid receptor 2 [6]) [nM]	Emax (Cannabinoid receptor 2 [7]) [%]	Activity [8]	Activity (Cannabinoid receptor 2 [9])	Activity (Cannabinoid receptor 2 [14])	other results
CC1(C)Oc2cc([C@]34CC5CC(C[C@@](N)(C5)C3)C4)cc(O)c2[C@@H]2C[C@H](O)CC[C@H]21	> 1000	> 1000	> 1000								
CC1(C)Oc2cc([C@]34CC5CC(C[C@@](C(=O)O)(C5)C3)C4)cc(O)c2[C@@H]2C[C@H](O)CC[C@H]21	> 1000	> 1000	> 1000								
CC1(C)Oc2cc([C@]34CC5CC(C[C@@](C(N)=O)(C5)C3)C4)cc(O)c2[C@@H]2C[C@H](O)CC[C@H]21	297	947	337								
CC1(C)Oc2cc([C@]34CC5CC(C[C@@](C#N)(C5)C3)C4)cc(O)c2[C@@H]2C[C@H](O)CC[C@H]21	45.8	2.8	4.2	95.2	82	90.7	-93				
CC1(C)Oc2cc([C@]34CC5CC(C[C@@](CC#N)(C5)C3)C4)cc(O)c2[C@@H]2C[C@H](O)CC[C@H]21	2.6	4.4	4.6	5.4	78	83.1	-78	inactive	inactive		
CC1(C)Oc2cc([C@]34CC5CC(C[C@@](CN=C=S)(C5)C3)C4)cc(O)c2[C@@H]2C[C@H](O)CC[C@H]21				0.8	94	> 400	-91	63%	74%		Ki (Cannabinoid receptor 1 [1]; read-out: Ki(app)): 3 nM; Ki (Cannabinoid receptor 2 [2]; read-out: Ki(app)): 34.6 nM; Ki (Cannabinoid receptor 2 [3]; read-out: Ki(app)): 10.3 nM
COC(=O)N[C@]12CC3CC(C1)C[C@](c1cc(O)c4c(c1)OC(C)(C)[C@@H]1CC[C@@H](O)C[C@@H]41)(C3)C2	29.1	2.1	8.4	1.6	71	15.8	-74				
CC1(C)Oc2cc([C@]34CC5CC(C[C@@](N=C=S)(C5)C3)C4)cc(O)c2[C@@H]2C[C@H](O)CC[C@H]21				12	68			54%	25%	inactive	Ki (Cannabinoid receptor 1 [1]; read-out: Ki(app)): 35.4 nM; Ki (Cannabinoid receptor 2 [2]; read-out: Ki(app)): 31.7 nM; Ki (Cannabinoid receptor 2 [3]; read-out: Ki(app)): 13.1 nM; Ki (Cannabinoid receptor 1 [10]): 96 nM; Ki (Cannabinoid receptor 1 [11]): 58.6 nM; Ki (Cannabinoid receptor 1 [12]): 35.4 nM; Ki (Cannabinoid receptor 1 [13]): 35.7 nM; Activity [15]: 26%; Activity [16]: 54%; Activity [17]: Active
CC1(C)Oc2cc([C@]34CC5CC(C[C@@](N=[N+]=[N-])(C5)C3)C4)cc(O)c2[C@@H]2C[C@H](O)CC[C@H]21	18.6	38.4	24.8	4.4	73			61%	26%	inactive	
CC1(C)Oc2cc([C@]34CC5CC(C[C@@](CN)(C5)C3)C4)cc(O)c2[C@@H]2C[C@H](O)CC[C@H]21	> 1000	> 1000	> 1000								
CC1(C)Oc2cc([C@]34CC5CC(C[C@@](CN=[N+]=[N-])(C5)C3)C4)cc(O)c2[C@@H]2C[C@H](O)CC[C@H]21	4.4	26.4	9.6	2.4	45			67%	60%	inactive	
CC1(C)Oc2cc(C34CC5CC(CC(C5)C3)C4)cc(O)c2[C@@H]2C[C@H](O)CC[C@H]21				2.7	69					inactive	
